Measured values from PMC2923871 (Journal of Medicinal Chemistry, 2010).
Like-named read-outs stand apart in the source and are kept apart here. One block for each compound: values may come before it.

Assays:
[1] = phosphate buffer pH 7.4; previously reported compound; cited from earlier work
[2] = Pooled human liver microsomal assay; assay type: in vitro ADME; conditions: pooled human liver microsomes, 0.5 μM compound, NADPH
How it was run: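 Microsomes at 0.5 mg/mL in 50 mM potassium phosphate, pH 7.4, reaction started with excess NADPH. Aliquots at 0, 3, 6, 9, 15 and 30 min quenched in acetonitrile, internal standard added, protein spun down, UPLC-MS/MS. Rate constant from exponential decay of compound/internal standard peak-area ratio. CLi scaled by incubation volume/mg protein and 52.5 mg protein/g liver. Verapamil positive control.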

[3] = Chemical stability in phosphate buffer at pH 7.4; assay type: physicochemical; conditions: pH 7.4, t1/2 pH 7.4, phosphate buffer pH 7.4
[4] = system: bloodstream form T. b. brucei BS427; test: Trypanocidal activity, Alamar Blue assay; assay type: cell-based
[5] = system: T. brucei; conditions: cited from earlier work

SMILES: COC(=O)[C@@H](C)NP(=O)(OC[C@H]1OC(C)(C)O[C@H]1C(=O)NO)Oc1ccc([N+](=O)[O-])cc1 (stereo partly drawn) [15a]
- half-life [1]: about 50 min

SMILES: CCOC(=O)[C@H](NP(=O)(OC[C@H]1OC(C)(C)O[C@H]1C(=O)NO)Oc1ccccc1)C(C)C (stereo partly drawn) [15f]
- PHLM Cli [2]: <0.5 mL/min/g

SMILES: Cc1cccc(OP(=O)(N[C@@H](C(=O)OC(C)(C)C)C(C)C)OC[C@H]2OC(C)(C)O[C@H]2C(=O)NO)c1C (stereo partly drawn) [15q]
- increase in activity ([4]; 15q relative to 15a): more than 5000 times

SMILES: CC1(C)O[C@H](COP(=O)(O)O)[C@H](C(=O)NO)O1 [compound 1, 2,3-O-Isopropylidene-4-erythrono hydroxamate]
- EC50 ([5]; T. brucei cell culture, previously reported compounds): > 330000 nM
- activity against the parasite ([5]; result in words): inactive

Continued, in another order:

- PHLM Cli [2]: <0.5 mL/min/g
SMILES: CCOC(=O)[C@H](NP(=O)(OC[C@H]1OC(C)(C)O[C@H]1C(=O)NO)Oc1ccc(C)cc1)C(C)C (stereo partly drawn) [15l]

- half-life [3]: 30 h
SMILES: COC(=O)[C@@H](C)NP(=O)(OC[C@H]1OC(C)(C)O[C@H]1C(=O)NO)Oc1cccc(C)c1C (stereo partly drawn) [15o]
- IC50 ([4]; Trypanosoma brucei): 270 nM

- PHLM Cli [2]: <0.5 mL/min/g
SMILES: CCOC(=O)[C@H](NP(=O)(OC[C@H]1OC(C)(C)O[C@H]1C(=O)NO)Oc1cccc(C)c1C)C(C)C (stereo partly drawn) [15p]
